The values that follow come from ChEMBL document CHEMBL2321676, “Antimalarial and Structural Studies of Pyridine-containing Inhibitors of 1-Deoxyxylulose-5-phosphate Reductoisomerase” (ACS Med Chem Lett, 2013).

As usually defined, the EC50 is the concentration giving half of the maximal effect. Usually half-life stands for the time needed for the level to fall by half in the phase considered. Usually Ki stands for the equilibrium dissociation constant of an inhibitor or competing ligand from its target.

Molecules are shown by their SMILES.

The subject of series [1] is Plasmodium falciparum. The experiment in a line: Antimalarial activity against Plasmodium falciparum 3D7 after 3 days by SYBR green I assay. To be noted: 3D7, 72 h. Format: functional, organism-based.
A short description of series [2]: Half life in plasma (unknown origin). The following applies: unidentified. The series is classed as ADME, cell-free.
Series [3] deals with Plasmodium falciparum. The experiment in a line: Antimalarial activity against Plasmodium falciparum Dd2 after 3 days by SYBR green I assay. Format: functional, organism-based. The following applies: Dd2, 72 h.
The nature of series [4]: Selectivity index, ratio of EC50 for human WI38 cells to EC50 for Plasmodium falciparum. To be noted: read-out: Ratio EC50. The series is classed as toxicity, cell-based, WI-38.
The next series relates to WI-38. The series can be described thus: Cytotoxicity against human WI38 cells after 48 hrs by MTS assay. Format: cell-based. The following applies: WI-38, 48 h.
Series [5] concerns Plasmodium falciparum. The experiment in a line: Ratio of fosmidomycin Ki to compound Ki for Plasmodium falciparum recombinant DXR.
Series [6] is described as follows: Inhibition of Plasmodium falciparum recombinant DXR using DXP as substrate preincubated for 5 mins. In short, it runs like this: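 Recombinant P. falciparum DXR. Inhibition is expressed as Ki.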
Series [7] in a line: Inhibition of Escherichia coli recombinant DXR using DXP as substrate preincubated for 5 mins.

Regarding `O=CN(O)CCCP(=O)(O)O` [FOSMIDOMYCIN], the EC50 with Plasmodium falciparum [1] was 1170 nM; in the series on Plasmodium falciparum [3], 440 nM. The same compound had a half-life in series [2] of 1 h.

Regarding `CC(=O)N(O)CCC(c1ccncc1)P(=O)(O)O` (stereo unspecified), in series [4], the selectivity ratio is above 1700. The figures for the EC50 in the series with WI-38, in the series with Plasmodium falciparum [1] and in the series with Plasmodium falciparum [3] were above 300000 nM, 630 nM and 460 nM, respectively. Moreover, in the series on Plasmodium falciparum [5], the Ratio Ki was 1.6. In addition, the figures for the inhibitory constant (Ki) in series [6] and in series [7] were 13 nM and 82 nM, respectively.

As to `O=CN(O)CCC(c1ccncc1)P(=O)(O)O` (stereo unspecified), the selectivity ratio in series [4] was above 1700. Moreover, the half-maximal effective concentration (EC50) with WI-38 is above 300000 nM; in the series on Plasmodium falciparum [1], 180 nM; in the series with Plasmodium falciparum [3], 170 nM. For the same compound, the Ratio Ki in the series with Plasmodium falciparum [5] was determined as 2.4. For the same compound, the inhibition constant (Ki) in series [6] was 8.9 nM; in series [7] it was 35 nM.

Take `CCN(CC)CCCC(C)Nc1ccnc2cc(Cl)ccc12` (stereo unspecified) [CHLOROQUINE]: the values for the EC50 with Plasmodium falciparum [1] and in the series with Plasmodium falciparum [3] were 21 nM and 120 nM, respectively.

For the compound `CC(=O)N(O)CCC(c1cccnc1)P(=O)(O)O` (stereo unspecified), the selectivity ratio in series [4] is above 1700. Further, the 50% effective concentration (EC50) in the series with WI-38 was above 300000 nM; in the series with Plasmodium falciparum [1], 440 nM; with Plasmodium falciparum [3], 310 nM. Further, the Ratio Ki with Plasmodium falciparum [5] is 11. Besides, the Ki came to 1.9 nM in series [6] and 42 nM in series [7].

Regarding `O=CN(O)CCC(c1ccccc1)P(=O)(O)O` (stereo unspecified), the Ki was 480 nM in series [6] and 1500 nM in series [7].

For the compound `CC(=O)N(O)CCC(c1ccccc1)P(=O)(O)O` (stereo unspecified), the values for the concentration for a half-maximal effect (EC50) in the series on Plasmodium falciparum [1] and in the series on Plasmodium falciparum [3] were 3500 nM and 1700 nM, respectively.

As for `O=CN(O)CCC(c1cccnc1)P(=O)(O)O` (stereo unspecified), the selectivity ratio in series [4] was above 1700. Also, the values for the EC50 with WI-38, with Plasmodium falciparum [1] and in the series on Plasmodium falciparum [3] were above 300000 nM, 340 nM and 180 nM, respectively. The Ki in series [6] came to 13 nM; in series [7] it was 87 nM.
